Laboratory results: ChEMBL document CHEMBL5058577, “EUbOPEN Chemogenomics Library 2 (Multiplex)” (2022)

Test system: HEK-293T
Experiment: Multiplex assay against HEK293T
Type: toxicity, cell-based
Details: human
Method in brief: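 Hoechst33342, BioTracker Green Microtubule Cytoskeleton Dye, MitoTracker Red and Annexin V Alexa Fluor 680 were added to live cells at seeding, and imaging on a CQ1 microscope at 37°C and 5% CO2 followed compound addition. Gating by CellPathfinder machine learning separated cells into Hoechst high-intensity objects or normal cells, then normal cells into healthy, pyknosed or fragmented nuclei, then pyknosed cells into mitotic or apoptotic. Per cents of healthy-nucleus cells are reported for the tubulin, mitochondrial-mass and membrane-permeability phenotypes.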

[1] = 12 h, 1 µM, compound concentration 1 uM, replicate 1
[2] = 12 h, 1 µM, compound concentration 1 uM, replicate 2
[3] = 12 h, 10 µM, compound concentration 10 uM, replicate 1
[4] = 12 h, 10 µM, compound concentration 10 uM, replicate 2
[5] = 24 h, 1 µM, compound concentration 1 uM, replicate 1
[6] = 24 h, 1 µM, compound concentration 1 uM, replicate 2
[7] = 24 h, 10 µM, compound concentration 10 uM, replicate 1
[8] = 24 h, 10 µM, compound concentration 10 uM, replicate 2
[9] = 48 h, 1 µM, compound concentration 1 uM, replicate 1
[10] = 48 h, 1 µM, compound concentration 1 uM, replicate 2
[11] = 48 h, 10 µM, compound concentration 10 uM, replicate 1
[12] = 48 h, 10 µM, compound concentration 10 uM, replicate 2

COc1cc(NC(=O)CCN2CCC(OC(=O)Nc3ccccc3-c3ccccc3)CC2)c(Cl)cc1CNC[C@H](O)c1ccc(O)c2[nH]c(=O)ccc12 [BATEFENTEROL]
Population Apoptotic (%) [1]: 42% | Population Fragmented Nuclei (%) [1]: 4% | Population Healthy Nuclei (%) [1]: 81% | Population Hoechst High Intensity Objects (%) [1]: 7% | Population Membrane Permeable-Phenotype (%) [1]: 0% | Population Mitochondria Different-Phenotype (%) [1]: 65% | Population Mitotic Cells (%) [1]: 57% | Population Normal (%) [1]: 92% | Population Pyknosed Nuclei (%) [1]: 14% | Population Tubulin-Different-Phenotype (%) [1]: 44% | Total Cell Count [1]: 420 | Population Apoptotic (%) [2]: 47% | Population Fragmented Nuclei (%) [2]: 3% | Population Healthy Nuclei (%) [2]: 78% | Population Hoechst High Intensity Objects (%) [2]: 8% | Population Mitochondria Different-Phenotype (%) [2]: 84% | Population Mitotic Cells (%) [2]: 52% | Population Normal (%) [2]: 91% | Population Pyknosed Nuclei (%) [2]: 17% | Population Tubulin-Different-Phenotype (%) [2]: 41% | Total Cell Count [2]: 285 | Population Apoptotic (%) [3]: 100% | Population Fragmented Nuclei (%) [3]: 90% | Population Healthy Nuclei (%) [3]: 0% | Population Hoechst High Intensity Objects (%) [3]: 31% | Population Membrane Permeable-Phenotype (%) [3]: 0% | Population Mitochondria Different-Phenotype (%) [3]: 0% | Population Mitotic Cells (%) [3]: 0% | Population Normal (%) [3]: 68% | Population Pyknosed Nuclei (%) [3]: 9% | Population Tubulin-Different-Phenotype (%) [3]: 0% | Total Cell Count [3]: 16 | Population Apoptotic (%) [4]: 52% | Population Fragmented Nuclei (%) [4]: 5% | Population Healthy Nuclei (%) [4]: 72% | Population Hoechst High Intensity Objects (%) [4]: 11% | Population Membrane Permeable-Phenotype (%) [4]: 1% | Population Mitochondria Different-Phenotype (%) [4]: 87% | Population Mitotic Cells (%) [4]: 47% | Population Normal (%) [4]: 88% | Population Pyknosed Nuclei (%) [4]: 22% | Population Tubulin-Different-Phenotype (%) [4]: 67% | Total Cell Count [4]: 303 | Population Apoptotic (%) [5]: 44% | Population Fragmented Nuclei (%) [5]: 9% | Population Healthy Nuclei (%) [5]: 77% | Population Hoechst High Intensity Objects (%) [5]: 5% | Population Membrane Permeable-Phenotype (%) [5]: 0% | Population Mitochondria Different-Phenotype (%) [5]: 59% | Population Mitotic Cells (%) [5]: 55% | Population Normal (%) [5]: 94% | Population Pyknosed Nuclei (%) [5]: 12% | Population Tubulin-Different-Phenotype (%) [5]: 35% | Total Cell Count [5]: 527 | Population Apoptotic (%) [6]: 41% | Population Fragmented Nuclei (%) [6]: 7% | Population Healthy Nuclei (%) [6]: 82% | Population Hoechst High Intensity Objects (%) [6]: 8% | Population Mitochondria Different-Phenotype (%) [6]: 65% | Population Mitotic Cells (%) [6]: 58% | Population Normal (%) [6]: 91% | Population Pyknosed Nuclei (%) [6]: 9% | Population Tubulin-Different-Phenotype (%) [6]: 27% | Total Cell Count [6]: 403 | Population Apoptotic (%) [7]: 0% | Population Fragmented Nuclei (%) [7]: 87% | Population Healthy Nuclei (%) [7]: 12% | Population Hoechst High Intensity Objects (%) [7]: 33% | Population Membrane Permeable-Phenotype (%) [7]: 0% | Population Mitochondria Different-Phenotype (%) [7]: 100% | Population Mitotic Cells (%) [7]: 0% | Population Normal (%) [7]: 66% | Population Pyknosed Nuclei (%) [7]: 0% | Population Tubulin-Different-Phenotype (%) [7]: 100% | Total Cell Count [7]: 12 | Population Apoptotic (%) [8]: 56% | Population Fragmented Nuclei (%) [8]: 6% | Population Healthy Nuclei (%) [8]: 73% | Population Hoechst High Intensity Objects (%) [8]: 7% | Population Mitochondria Different-Phenotype (%) [8]: 89% | Population Mitotic Cells (%) [8]: 43% | Population Normal (%) [8]: 93% | Population Pyknosed Nuclei (%) [8]: 19% | Population Tubulin-Different-Phenotype (%) [8]: 78% | Total Cell Count [8]: 357 | Population Apoptotic (%) [9]: 35% | Population Fragmented Nuclei (%) [9]: 15% | Population Healthy Nuclei (%) [9]: 75% | Population Hoechst High Intensity Objects (%) [9]: 3% | Population Membrane Permeable-Phenotype (%) [9]: 0% | Population Mitochondria Different-Phenotype (%) [9]: 36% | Population Mitotic Cells (%) [9]: 65% | Population Normal (%) [9]: 96% | Population Pyknosed Nuclei (%) [9]: 8% | Population Tubulin-Different-Phenotype (%) [9]: 17% | Total Cell Count [9]: 744 | Population Apoptotic (%) [10]: 51% | Population Fragmented Nuclei (%) [10]: 13% | Population Healthy Nuclei (%) [10]: 79% | Population Mitochondria Different-Phenotype (%) [10]: 42% | Population Mitotic Cells (%) [10]: 48% | Population Pyknosed Nuclei (%) [10]: 6% | Total Cell Count [10]: 547 | Population Apoptotic (%) [11]: 100% | Population Fragmented Nuclei (%) [11]: 58% | Population Healthy Nuclei (%) [11]: 25% | Population Hoechst High Intensity Objects (%) [11]: 7% | Population Membrane Permeable-Phenotype (%) [11]: 0% | Population Mitochondria Different-Phenotype (%) [11]: 66% | Population Mitotic Cells (%) [11]: 0% | Population Normal (%) [11]: 92% | Population Pyknosed Nuclei (%) [11]: 16% | Population Tubulin-Different-Phenotype (%) [11]: 66% | Total Cell Count [11]: 13 | Population Apoptotic (%) [12]: 57% | Population Fragmented Nuclei (%) [12]: 11% | Population Healthy Nuclei (%) [12]: 76% | Population Mitochondria Different-Phenotype (%) [12]: 76% | Population Mitotic Cells (%) [12]: 42% | Population Pyknosed Nuclei (%) [12]: 11% | Population Tubulin-Different-Phenotype (%) [12]: 74% | Total Cell Count [12]: 427
